# Assay results: ChEMBL document CHEMBL1130142, “(S)-spiro[(1,3-diazacyclopent-1-ene)-5,2'-(7'-methyl-1',2',3',4'- tetrahydronaphthalene)]: resolution, stereospecific synthesis, and preliminary pharmacological characterization as a partial alpha-adrenergic agonist” (J Med Chem, 1997)
# Assays:
# Canis familiaris [1] = species on record: Canis familiaris; assay: Maximum contractile response expressed as percentage (mean) of the maximal contraction to KCl (100 mM) in the isolated femoral artery
# Rattus norvegicus [2] = species on record: Rattus norvegicus; assay: The maximal pressure response caused by the compound in pithed rat; format: functional
# Canis familiaris [3] = species on record: Canis familiaris; assay: Effective Concentration compound in isolated canine femoral artery; format: functional; details: Canis lupus familiaris
# Summary of the method: (§1)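 Isolated canine blood vessels (saphenous vein without endothelium; femoral artery) exposed to increasing agonist concentrations; contractile responses measured.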
# Canis familiaris [4] = species on record: Canis familiaris; assay: Maximum contractile response expressed as percentage (mean) of the maximal contraction to KCl (100 mM) in the isolated saphenous vein
# Rattus norvegicus [5] = assay: Concentration which increases the arterial blood pressure by 20 mmHg in the pithed rat in vivo by intravenous administration; format: functional, Artery
# Canis familiaris [6] = species on record: Canis familiaris; assay: Effective concentration of compound in isolated canine saphenous vein; format: functional; details: Canis lupus familiaris
# Summary of the method: as §1
# [7] = C20 ratio was determined in the presence or absence of 1 mg of yohimbine for the compound which are indicative of the contribution of alpha-2 adnergic mechanisms to the pressor response; format: functional
# Summary of the method: (§2)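 Pithed rats received test compound as cumulative iv doses, and mean arterial pressure was recorded. C20 is the iv dose (µg/kg) that raises arterial pressure by 20 mmHg (mean ± SEM, n = 5). The same cumulative doses were repeated 10 min after iv prazosin 100 µg/kg or iv yohimbine 1 mg/kg. The ratio is C20 without antagonist over C20 with antagonist.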
# [8] = C20 ratio was determined in the presence or absence of 0.1 mg of prazosin for the compound which are indicative of the contribution of alpha-1 adnergic mechanisms to the pressor response; format: functional
# Summary of the method: as §2
# Canis familiaris [9] = species on record: Canis familiaris; assay: Maximum contractile response expressed as percentage (mean) of the maximal contraction to KCl (100 mM) in the isolated femoral artery; remark: listed apart in the source
# Canis familiaris [10] = species on record: Canis familiaris; assay: Maximum contractile response expressed as percentage (mean) of the maximal contraction to KCl (100 mM) in the isolated saphenous vein; remark: listed apart in the source
EC50 (Canis familiaris [3]),EC50 (Canis familiaris [6]),Structure (SMILES),Emax (Canis familiaris [1]),Max (Rattus norvegicus [2]),Emax (Canis familiaris [4]),C20 (Rattus norvegicus [5]),Ratio [7],Ratio [8],Emax (Canis familiaris [9]),Emax (Canis familiaris [10])
> 3000 nM,360 nM,Cc1ccc2c(c1)CC1(CC2)CN=CN1 (stereo unspecified),7.7,112 mmHg,68.5,6.7 µg/kg,,,,
> 3000 nM,2800 nM,Cc1ccc2c(c1)C[C@]1(CC2)CN=CN1,8.4,109 mmHg,39.4,44.8 µg/kg,,,,
> 3000 nM,220 nM,Cc1ccc2c(c1)C[C@@]1(CC2)CN=CN1,,106 mmHg,,5.8 µg/kg,,,15.8,78.3

Structure (SMILES),EC50 (Canis familiaris [3]),EC50 (Canis familiaris [6]),Emax (Canis familiaris [1]),Max (Rattus norvegicus [2]),Emax (Canis familiaris [4]),C20 (Rattus norvegicus [5]),Ratio [7],Ratio [8],Emax (Canis familiaris [9]),Emax (Canis familiaris [10])
FC(F)(F)c1ccc(Cl)c(NC2=NCCN2)c1,10900 nM,2020 nM,19.7,129 mmHg,54.4,8.6 µg/kg,1.8,16,,
